Results reported in ChEMBL document CHEMBL3860041, “Synthesis, biological evaluation and molecular modeling study of some new methoxylated 2-benzylthio-quinazoline-4(3H)-ones as nonclassical antifolates” (Bioorg Med Chem Lett, 2016).
In brackets after ≈: the same amount, converted by molar mass.

Columns and labels:
Dihydrofolate reductase = molecular target: T1, Dihydrofolate reductase (Bos taurus, UniProt P00376); test: Inhibition of bovine liver DHFR preincubated for 2 mins followed by addition of FH2 as substrate and NADPH
T1 sequence (P00376 whole entry): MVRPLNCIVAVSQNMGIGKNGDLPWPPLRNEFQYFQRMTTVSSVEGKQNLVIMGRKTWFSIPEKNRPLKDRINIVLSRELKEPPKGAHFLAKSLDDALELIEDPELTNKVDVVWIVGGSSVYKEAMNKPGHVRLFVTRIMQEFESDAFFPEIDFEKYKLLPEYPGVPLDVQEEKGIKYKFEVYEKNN

Pseudomonas aeruginosa [1] = test: Antimicrobial activity against Pseudomonas aeruginosa IFO 3448 measured after 24 hrs by microdilution method; format: functional
Staphylococcus aureus [2] = test: Antimicrobial activity against Staphylococcus aureus IFO 3060 measured after 24 hrs by microdilution method; format: functional
Bacillus subtilis [3] = test: Antimicrobial activity against Bacillus subtilis IFO 3007 measured after 24 hrs by microdilution method; format: functional
Candida albicans = test: Antimicrobial activity against Candida albicans IFO 0583 at 200 ug/disc measured after 48 hrs by agar disc-diffusion method; format: functional; conditions: IFO 0583, 48 h, read-out: DIZ
Staphylococcus aureus [4] = test: Antimicrobial activity against Staphylococcus aureus IFO 3060 at 200 ug/disc measured after 24 hrs by agar disc-diffusion method; format: functional; conditions: IFO 3060, 24 h, read-out: DIZ
Pseudomonas aeruginosa [5] = test: Antimicrobial activity against Pseudomonas aeruginosa IFO 3448 at 200 ug/disc measured after 24 hrs by agar disc-diffusion method; format: functional; conditions: IFO 3448, 24 h, read-out: DIZ
Bacillus subtilis [6] = test: Antimicrobial activity against Bacillus subtilis IFO 3007 at 200 ug/disc measured after 24 hrs by agar disc-diffusion method; format: functional; conditions: IFO 3007, 24 h, read-out: DIZ
Escherichia coli [7] = test: microbe, parasite or virus in culture; conditions: IFO 3301, 24 h
Escherichia coli [8] = test: Antimicrobial activity against Escherichia coli IFO 3301 at 200 ug/disc measured after 24 hrs by agar disc-diffusion method; format: functional; conditions: IFO 3301, 24 h, read-out: DIZ
[9] = Growth inhibition of human melanoma cells after 48 hrs by SRB assay; format: functional; conditions: Melanoma cell
Summary of the method: (§1)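 Follow-up NCI panel testing over a 5-log dose range for each cell line. GI50, TGI and LC50 were monitored, with 5-fluorouracil run as the positive control. Values are grouped by tumour subpanel.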

[10] = Growth inhibition of human prostate cancer cells after 48 hrs by SRB assay; format: functional; conditions: Cancer cell lines; summary of the method: as §1
[11] = Growth inhibition of human CNS cancer cells after 48 hrs by SRB assay; format: functional; conditions: Cancer cell lines
Summary of the method: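 Five-log dose range against NCI tumor cell lines, monitoring GI50, TGI and LC50 for each cell line; MG-MID values derived across the panel; 5-fluorouracil positive control.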

[12] = Growth inhibition of human non-small cell lung cancer cells after 48 hrs by SRB assay; format: functional; conditions: Cancer cell lines; summary of the method: as §1
[13] = Growth inhibition of human leukemia cells after 48 hrs by SRB assay; format: functional; conditions: Leukemia cell; summary of the method: as §1
[14] = Growth inhibition of human renal cancer cells after 48 hrs by SRB assay; format: functional; conditions: Cancer cell lines; summary of the method: as §1
[15] = Growth inhibition of human ovarian cancer cells after 48 hrs by SRB assay; format: functional; conditions: Cancer cell lines; summary of the method: as §1
[16] = Growth inhibition of human breast cancer cells after 48 hrs by SRB assay; format: functional; conditions: Cancer cell lines; summary of the method: as §1
[17] = Growth inhibition of human colon cancer cells after 48 hrs by SRB assay; format: functional; conditions: Cancer cell lines; summary of the method: as §1

COc1cc(CSc2nc3ccc(C)cc3c(=O)n2-c2ccc(C)cc2)cc(OC)c1OC
IC50 (Dihydrofolate reductase): 1.5 µM

GENTAMICIN
MIC (Pseudomonas aeruginosa [1]): 1 µg/mL | MIC (Staphylococcus aureus [2]): 2 µg/mL | MIC (Bacillus subtilis [3]): 2 µg/mL

COc1cc(CSc2nc3ccc(Cl)cc3c(=O)n2-c2ccc(Cl)cc2)cc(OC)c1OC
IC50 (Dihydrofolate reductase): 2 µM

COc1ccc(CSc2nc3ccc(C)cc3c(=O)n2Cc2ccccc2)cc1
IC50 (Dihydrofolate reductase): 0.01 µM

Clc1ccccc1C(c1ccccc1)(c1ccccc1)n1ccnc1 [CLOTRIMAZOLE]
zone of inhibition at 200 µg/disc (Candida albicans): 21 mm

COc1ccc(CSc2nc3cc(OC)c(OC)cc3c(=O)n2-c2ccc(Cl)cc2)cc1
zone of inhibition at 200 µg/disc (Staphylococcus aureus [4]): 20 mm | IC50 (Dihydrofolate reductase): 6 µM | zone of inhibition at 200 µg/disc (Pseudomonas aeruginosa [5]): 8 mm | MIC (Staphylococcus aureus [2]; IFO 3060, 24 h): 4 µg/mL (≈ 8.53 µM) | zone of inhibition at 200 µg/disc (Candida albicans): 8 mm | zone of inhibition at 200 µg/disc (Bacillus subtilis [6]): 18 mm | MIC (Escherichia coli [7]): 8 µg/mL (≈ 17.1 µM) | MIC (Bacillus subtilis [3]; IFO 3007, 24 h): 4 µg/mL (≈ 8.53 µM) | zone of inhibition at 200 µg/disc (Escherichia coli [8]): 15 mm

COc1ccc(-n2c(SCc3cc(OC)c(OC)c(OC)c3)nc3ccc(Cl)cc3c2=O)c(OC)c1
IC50 (Dihydrofolate reductase): 4 µM

COc1ccc(CSc2nc3cc(OC)c(OC)cc3c(=O)n2Cc2ccccc2)cc1
IC50 (Dihydrofolate reductase): 0.8 µM

O=c1[nH]cc(F)c(=O)[nH]1 [FLUOROURACIL]
GI50 [9]: 70.6 µM | TGI [9]: > 100 µM | GI50 [10]: 22.7 µM | TGI [10]: > 100 µM | TGI [11]: > 100 µM | GI50 [12]: > 100 µM | TGI [12]: > 100 µM | TGI [13]: > 100 µM | CC50 ([13]; read-out: LC50 (the source's name)): > 100 µM | GI50 [14]: 45.6 µM | TGI [14]: > 100 µM | GI50 [15]: 61.4 µM | TGI [15]: > 100 µM | GI50 [16]: 76.4 µM | TGI [16]: > 100 µM | GI50 [17]: 8.4 µM | TGI [17]: > 100 µM

COc1ccc(CSc2nc3ccc(Cl)cc3c(=O)n2-c2ccc(OC)cc2)cc1
IC50 (Dihydrofolate reductase): 0.1 µM

COc1ccc(CSc2nc3ccc(Cl)cc3c(=O)n2-c2ccccc2)cc1
zone of inhibition at 200 µg/disc (Staphylococcus aureus [4]): 14 mm | IC50 (Dihydrofolate reductase): 0.02 µM | zone of inhibition at 200 µg/disc (Pseudomonas aeruginosa [5]): 8 mm | zone of inhibition at 200 µg/disc (Candida albicans): 8 mm | zone of inhibition at 200 µg/disc (Bacillus subtilis [6]): 16 mm | zone of inhibition at 200 µg/disc (Escherichia coli [8]): 8 mm

COc1cc(CSc2nc3ccc(Cl)cc3c(=O)n2-c2ccc(C)cc2)cc(OC)c1OC
IC50 (Dihydrofolate reductase): 3 µM

COc1ccc(CSc2nc3ccc(Cl)cc3c(=O)n2Cc2ccccc2)cc1
IC50 (Dihydrofolate reductase): 1.1 µM

COc1ccc(CSc2nc3ccc(C)cc3c(=O)n2-c2ccc(OC)cc2OC)cc1
IC50 (Dihydrofolate reductase): 0.7 µM

O=C(O)c1cn(C2CC2)c2cc(N3CCNCC3)c(F)cc2c1=O [CIPROFLOXACIN]
zone of inhibition at 200 µg/disc (Staphylococcus aureus [4]): 32 mm | MIC (Pseudomonas aeruginosa [1]; IFO 3448, 24 h): 1 µg/mL (≈ 3.02 µM) | zone of inhibition at 200 µg/disc (Pseudomonas aeruginosa [5]): 36 mm | MIC (Staphylococcus aureus [2]; IFO 3060, 24 h): 0.5 µg/mL (≈ 1.51 µM) | zone of inhibition at 200 µg/disc (Bacillus subtilis [6]): 35 mm | MIC (Bacillus subtilis [3]; IFO 3007, 24 h): 0.5 µg/mL (≈ 1.51 µM) | zone of inhibition at 200 µg/disc (Escherichia coli [8]): 38 mm

COc1ccc(CSc2nc3ccc(C)cc3c(=O)n2-c2ccccc2OC)cc1
IC50 (Dihydrofolate reductase): 0.9 µM

COc1ccc(-n2c(SCc3cc(OC)c(OC)c(OC)c3)nc3cc(OC)c(OC)cc3c2=O)c(OC)c1
IC50 (Dihydrofolate reductase): 3 µM

COc1ccc(CSc2nc3cc(OC)c(OC)cc3c(=O)n2-c2ccccc2OC)cc1
IC50 (Dihydrofolate reductase): 0.6 µM
